Reference: ChEMBL document CHEMBL4177693, “Design, synthesis, and biological evaluation of thieno[2,3-d]pyrimidine derivatives as novel dual c-Met and VEGFR-2 kinase inhibitors” (Bioorg Med Chem, 2017)

Key:
HUVEC [1] = test: Antiproliferative activity against human VEGF-stimulated HUVEC cells at 1 uM after 120 hrs by CCK-8 assay relative to control; format: functional
Outline: (§1)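 HUVECs were plated in human endothelial serum-free medium. The next day, serial dilutions of compound or 0.1% DMSO vehicle were added, with 60 ng/mL recombinant human VEGF to drive proliferation for 120 h. Viability was read by CCK-8. IC50 came from nonlinear regression; percent inhibition was also scored at a single 1 μM concentration.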

BaF3 = test: Antiproliferative activity against mouse BAF3 cells harboring […] at 1 uM after 72 hrs by CCK-8 assay relative to control; format: functional; conditions: BaF3, 72 h
Outline: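 Murine BaF3 cells expressing TPR-Met (c-Met-dependent) were plated in RPMI 1640 with 10% FBS. Serial compound dilutions or 0.1% DMSO were added the following day, and cells were incubated a further 72 h before CCK-8 read-out. IC50 was fitted by nonlinear regression; single-point percent inhibition was tested at 1 μM.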

HUVEC [2] = test: Antiproliferative activity against human VEGF-stimulated HUVEC after 120 hrs by CCK-8 assay; format: functional, cell-based; outline: as §1

Row | Structure (SMILES) | inhibition at 1 µM (HUVEC [1]) [%] | inhibition at 1 µM (BaF3) [%] | IC50 (HUVEC [2]) [nM]
1 | Cc1c(C(=O)N2CCOCC2)sc2ncnc(Oc3ccc(NC(=O)C4(C(=O)Nc5ccc(F)cc5)CC4)cc3F)c12 | 10.8 | 61.5 | –
2 | Cc1c(C(=O)NC2CC2)sc2ncnc(Oc3ccc(NC(=O)C4(C(=O)Nc5ccc(F)cc5)CC4)cc3F)c12 | 13.7 | 26.6 | –
3 | Cc1c(C(=O)OCc2ccccc2)sc2ncnc(Oc3ccc(NC(=O)C4(C(=O)Nc5ccc(F)cc5)CC4)cc3F)c12 | 6.17 | 10.5 | –
4 | COCCCNC(=O)c1sc2ncnc(Oc3ccc(NC(=O)C4(C(=O)Nc5ccc(F)cc5)CC4)cc3F)c2c1C | 33.3 | 88.6 | –
5 | Cc1c(C(=O)O)sc2ncnc(Oc3ccc(NC(=O)C4(C(=O)Nc5ccc(F)cc5)CC4)cc3F)c12 | 8.72 | 2.13 | –
6 | COC(=O)c1sc2ncnc(Oc3ccc(NC(=O)C4(C(=O)Nc5ccc(F)cc5)CC4)cc3F)c2c1C | 4.56 | 18.1 | –
7 | Cc1c(C(=O)NCCS(C)(=O)=O)sc2ncnc(Oc3ccc(NC(=O)C4(C(=O)Nc5ccc(F)cc5)CC4)cc3F)c12 | 79.5 | 96 | 86
8 | Cc1c(C(=O)NCCCN2CCOCC2)sc2ncnc(Oc3ccc(NC(=O)C4(C(=O)Nc5ccc(F)cc5)CC4)cc3F)c12 | 61.3 | 92.8 | 153
9 | Cc1c(C(=O)NCCN2CCOCC2)sc2ncnc(Oc3ccc(NC(=O)C4(C(=O)Nc5ccc(F)cc5)CC4)cc3F)c12 | 73.6 | 95.4 | 89
10 | COc1cc2nccc(Oc3ccc(NC(=O)C4(C(=O)Nc5ccc(F)cc5)CC4)cc3)c2cc1OC [CABOZANTINIB] | 72.8 | 97.7 | –
11 | Cc1c(C(=O)N2CCCC2)sc2ncnc(Oc3ccc(NC(=O)C4(C(=O)Nc5ccc(F)cc5)CC4)cc3F)c12 | 15.8 | 31.1 | –
12 | Cc1c(C(=O)NCCC(C)C)sc2ncnc(Oc3ccc(NC(=O)C4(C(=O)Nc5ccc(F)cc5)CC4)cc3F)c12 | 27.5 | 86.6 | –
13 | Cc1c(C(=O)Nc2ccc(F)cc2)sc2ncnc(Oc3ccc(NC(=O)C4(C(=O)Nc5ccc(F)cc5)CC4)cc3F)c12 | 32.9 | 26.7 | –
14 | Cc1c(C(=O)N(C)C)sc2ncnc(Oc3ccc(NC(=O)C4(C(=O)Nc5ccc(F)cc5)CC4)cc3F)c12 | 24.4 | 60 | –
15 | Cc1c(C(=O)N2CCCCC2)sc2ncnc(Oc3ccc(NC(=O)C4(C(=O)Nc5ccc(F)cc5)CC4)cc3F)c12 | 10.5 | 20.3 | –
16 | Cc1c(C(=O)N2CCSCC2)sc2ncnc(Oc3ccc(NC(=O)C4(C(=O)Nc5ccc(F)cc5)CC4)cc3F)c12 | 15.5 | 23 | –
17 | Cc1c(C(=O)NCC#N)sc2ncnc(Oc3ccc(NC(=O)C4(C(=O)Nc5ccc(F)cc5)CC4)cc3F)c12 | 66.7 | 92.6 | 123
18 | Cc1c(C(=O)NCCN2CCCC2)sc2ncnc(Oc3ccc(NC(=O)C4(C(=O)Nc5ccc(F)cc5)CC4)cc3F)c12 | 29.7 | 88.2 | –
19 | CC(=O)N1CCN(C(=O)c2sc3ncnc(Oc4ccc(NC(=O)C5(C(=O)Nc6ccc(F)cc6)CC5)cc4F)c3c2C)CC1 | 23.8 | 61 | –
20 | COCCNC(=O)c1sc2ncnc(Oc3ccc(NC(=O)C4(C(=O)Nc5ccc(F)cc5)CC4)cc3F)c2c1C | 68.9 | 90.9 | 139
21 | CCOC(=O)c1sc2ncnc(Oc3ccc(NC(=O)C4(C(=O)Nc5ccc(F)cc5)CC4)cc3F)c2c1C | 12.7 | 16.4 | –
